Assays:
[1] = Half life in anesthetized Sprague-Dawley rat at 5 mg/kg, iv; format: ADME, organism-based; design: dose 5 mg/kg, route intravenous; settings: in vivo
Outline: (§1)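 Bolus iv injection over 15 s into anesthetised rats, 3 per group. Citrated blood taken under anesthesia predose and at 2, 5, 15, 30 min and 1, 2, 3 h. Plasma obtained by centrifugation at 1700g, 20 C, 5 min, then stored at -80 C. Two acetonitrile precipitations before drug measurement. Parameters derived by noncompartmental analysis of concentration–time curve.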

[2] = Clearance in anesthetized Sprague-Dawley rat at 5 mg/kg, iv; format: ADME, organism-based; design: dose 5 mg/kg, route intravenous; settings: in vivo; outline: as §1
[3] = test system: Plasma; test: Anticoagulant potency in human plasma assessed as concentration required to double the thrombin time; format: functional
Outline: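 Plasma from citrated blood of healthy volunteers, centrifuged at 2000g for 10 min and kept on ice. Plasma incubated 2 min at 37 C, then thrombin reagent added. Clotting time monitored at 660 nm on an automated analyzer.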

[4] = target: Coagulation factor IX (Homo sapiens, UniProt P00740); test: Inhibition of human recombinant factor 9a by amidolytic assay
Chain of Coagulation factor IX (P00740 47-191 limits assumed): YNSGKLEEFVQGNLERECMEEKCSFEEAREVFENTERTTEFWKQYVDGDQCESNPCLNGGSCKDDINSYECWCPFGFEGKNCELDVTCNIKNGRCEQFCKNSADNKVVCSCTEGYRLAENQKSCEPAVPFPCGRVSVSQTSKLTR
Chain of Coagulation factor IX (P00740 227-461 limits assumed): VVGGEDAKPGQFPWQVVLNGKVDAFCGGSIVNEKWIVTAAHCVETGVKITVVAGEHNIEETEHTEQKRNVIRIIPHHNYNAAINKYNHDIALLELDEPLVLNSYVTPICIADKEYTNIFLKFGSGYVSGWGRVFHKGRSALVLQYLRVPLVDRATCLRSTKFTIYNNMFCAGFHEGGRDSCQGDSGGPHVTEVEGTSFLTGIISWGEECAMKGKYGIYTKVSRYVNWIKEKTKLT

[5] = Selectivity ratio of Ki for factor 10a to Ki for human recombinant factor 9a
[6] = Selectivity ratio of Ki for uPA to Ki for human recombinant factor 9a
[7] = Protein binding in human plasma; format: ADME, cell-free; settings: read-out: PPB (converted)
[8] = test system: Plasma; test: Anticoagulant potency in human plasma assessed as concentration required to double the […]; format: functional
Outline: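 Citrated plasma from healthy volunteers, centrifuged at 2000g for 10 min and held on ice. Plasma incubated 1 min at 37 C, aPTT reagent (FSL) added, then 3 min at 37 C. Clotting started with 0.025 M CaCl2. Clot formation read at 660 nm on an automated coagulation analyzer.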

[9] = Metabolic stability in human liver assessed as turnover; format: ADME, tissue-based; settings: read-out: Stability
[10] = test system: Plasma; test: Anticoagulant potency in human plasma assessed as concentration required to double the prothrombin time; format: functional
Outline: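 Citrated plasma from healthy volunteers, centrifuged at 2000g for 10 min and held on ice. Plasma incubated 3 min at 37 C before addition of thromboplastin PT reagent (Thromborel S). Clot formation followed at 660 nm in an automated coagulation analyzer.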

[11] = target: Coagulation factor X (Homo sapiens, UniProt P00742); test: Inhibition of factor 10a by amidolytic assay
Chain of Coagulation factor X (P00742 41-179 limits assumed): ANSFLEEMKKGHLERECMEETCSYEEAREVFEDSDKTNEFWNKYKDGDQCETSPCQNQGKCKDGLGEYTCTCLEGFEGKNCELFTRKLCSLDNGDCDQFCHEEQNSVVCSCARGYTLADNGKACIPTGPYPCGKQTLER
Chain of Coagulation factor X (P00742 235-488 limits assumed): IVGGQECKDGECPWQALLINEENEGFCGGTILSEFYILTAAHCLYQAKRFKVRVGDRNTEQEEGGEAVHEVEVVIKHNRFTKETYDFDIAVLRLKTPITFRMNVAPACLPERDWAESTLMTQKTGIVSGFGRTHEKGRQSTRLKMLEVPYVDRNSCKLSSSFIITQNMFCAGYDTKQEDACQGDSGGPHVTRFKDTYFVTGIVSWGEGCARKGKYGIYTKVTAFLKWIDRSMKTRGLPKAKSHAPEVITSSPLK
Outline: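 […] taken as the mean of at least three experiments. Variation between runs stated as under 10%.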

[12] = Cmax in anesthetized Sprague-Dawley rat at 5 mg/kg, iv; format: ADME, organism-based; design: dose 5 mg/kg, route intravenous; settings: in vivo; outline: as §1
[13] = AUC (0 to infinity) in anesthetized Sprague-Dawley rat at 5 mg/kg, iv; format: ADME, organism-based; design: dose 5 mg/kg, route intravenous, time infinity; settings: plasma; outline: as §1
[14] = target: Urokinase-type plasminogen activator (Homo sapiens, UniProt P00749)

half-life [1]	clearance [2]	Ki [4]	Ratio Ki [5]	Ratio Ki [6]	fraction unbound [7]	metabolised [9]	Ki [11]	Cmax [12]	AUC(0-inf) [13]	Ki [14]	SMILES	Activity [3]	Activity [8]	Activity [10]
2.1 h	129 mL/min/kg	10 nM	205	17	0.04	18%	2050 nM	5.19 µM	0.951 µM·h	169 nM	Cc1cc(NC(=O)OCC(Oc2cccc3sc(C(=N)N)cc23)c2ccccc2)n(C)n1 (centres undefined)	60 µM	12.8 µM	57 µM
5.5 h	32.4 mL/min/kg	8 nM	213	98	–	11%	1700 nM	10.5 µM	5.19 µM·h	780 nM	N=C(N)c1cc2c(OC(COC(=O)Nc3ccc(F)cc3)c3ccccc3)cccc2s1 (centres undefined)	–	–	–

From ChEMBL document CHEMBL1156932, “Structure based drug design: development of potent and selective factor IXa (FIXa) inhibitors” (J Med Chem, 2010)
